Assay results as given in ChEMBL document CHEMBL1938337, “Discovery of novel, potent, and selective inhibitors of 3-phosphoinositide-dependent kinase (PDK1)” (J Med Chem, 2011).
Converted amounts (≈) assume the structure as drawn.

How the values were obtained:
[1] = biological target: T1, 3-phosphoinositide-dependent protein kinase 1 (Homo sapiens, UniProt O15530); experiment: Inhibition of recombinant human His-tagged PDK1 catalytic domain using Ac-Sox-PKTFCGTPEYLAPEVRREPRILSEEEQEMFRDFDYIAD-NH2 as substrate by fluorescence-based spectrophotometry
T1 sequence (O15530 whole entry): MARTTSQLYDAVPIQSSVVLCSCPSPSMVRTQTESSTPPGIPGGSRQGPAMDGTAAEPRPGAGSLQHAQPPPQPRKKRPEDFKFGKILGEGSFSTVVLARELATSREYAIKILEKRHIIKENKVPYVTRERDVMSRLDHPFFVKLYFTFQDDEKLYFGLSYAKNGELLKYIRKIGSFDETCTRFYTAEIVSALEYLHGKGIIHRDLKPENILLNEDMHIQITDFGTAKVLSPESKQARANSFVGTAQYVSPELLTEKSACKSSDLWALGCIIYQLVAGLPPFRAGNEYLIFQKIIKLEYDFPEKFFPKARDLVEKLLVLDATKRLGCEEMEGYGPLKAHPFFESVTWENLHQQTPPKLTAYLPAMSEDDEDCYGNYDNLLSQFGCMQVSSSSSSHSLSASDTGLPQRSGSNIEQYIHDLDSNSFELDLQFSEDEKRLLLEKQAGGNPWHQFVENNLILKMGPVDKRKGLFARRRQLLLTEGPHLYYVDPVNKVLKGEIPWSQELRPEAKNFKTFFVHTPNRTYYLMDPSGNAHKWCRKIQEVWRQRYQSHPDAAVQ

[2] = biological target: Phosphatidylinositol 4,5-bisphosphate 3-kinase catalytic subunit alpha isoform (Mus musculus, UniProt P42337); experiment: Inhibition of mouse PI3Kalpha after 30 mins by fluorescence polarization assay
Outline: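 Mouse PI3Kα 0.5 nM with 30 μM PIP₂, 5 mM MgCl₂, 200 μM ATP, 30 min at room temperature (~22 °C); stopped with 10 mM EDTA. Then 3 min with detector mix of 480 nM GST-Grp1 PH domain and 12 nM TAMRA-PIP₃. Fluorescence polarization read in 50 mM Hepes pH 7.4, 150 mM NaCl, 5 mM DTT, 0.05% CHAPS. Duplicate points, nonlinear regression fit.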

[3] = Solubility of the compound at pH 6.5; type: physicochemical; details: buffer
[4] = Passive permeability in canine kidney cells; type: ADME, cell-based, Canis lupus familiaris; details: dog; read-out: permeability
[5] = Clearance in human liver microsomes; type: ADME, Microsome; details: read-out: CLH
[6] = Inhibition of recombinant GST-tagged P70S6K using 5FAM-KRSRTRTDSYSAGQ-COOH as substrate by fluorescence based assay
Outline: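 GST-tagged P70S6K (a.a. 1-421) at 5 nM, 50 μM ATP, 5 μM 5FAM-peptide. Product separated from substrate by charge (electrophoretic mobility shift, −2500/−500 V). Duplicates, nonlinear regression fit.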

[7] = biological target: RAC-alpha serine/threonine-protein kinase (Homo sapiens, UniProt P31749); experiment: Inhibition of His-tagged AKT1 using 5FAM-GRPRTSSFAEGCONH2 as substrate by fluorescence based assay
[8] = biological target: Serine/threonine-protein kinase mTOR (Homo sapiens, UniProt P42345); experiment: Inhibition of GST-tagged mTOR assessed as phosphorylation at Thr46 in GFP-4E-BP1 substrate by TR-FRET assay
Outline: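 GST-tagged mTOR (aa 1360-2549) at 1 nM, with 0.4 μM GFP-4E-BP1 and 40 μM ATP. Buffer: 50 mM Hepes pH 7.4, 10 mM MgCl2, 1 mM EGTA, 0.01% Tween-20, at about 22 °C. A terbium anti-phospho-Thr46 antibody was added at the end, and the read-out was TR-FRET. Duplicate data fitted by nonlinear regression. Concentrations are final.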

CYP3A4 = CYP3A4 (Homo sapiens, UniProt P08684); experiment: Inhibition of CYP3A4 at 3 uM; type: ADME
CYP3A4 (Homo sapiens) [9] = experiment: Inhibition of CYP3A4 at 3 uM
CYP3A4 (Homo sapiens) [10] = experiment: Inhibition of CYP3A4 at 3 uM; remark: listed apart in the source
CYP3A4 (Homo sapiens) [11] = experiment: Inhibition of CYP3A4 at 3 uM; remark: listed apart in the source

Chain of RAC-alpha serine/threonine-protein kinase (P31749 whole entry): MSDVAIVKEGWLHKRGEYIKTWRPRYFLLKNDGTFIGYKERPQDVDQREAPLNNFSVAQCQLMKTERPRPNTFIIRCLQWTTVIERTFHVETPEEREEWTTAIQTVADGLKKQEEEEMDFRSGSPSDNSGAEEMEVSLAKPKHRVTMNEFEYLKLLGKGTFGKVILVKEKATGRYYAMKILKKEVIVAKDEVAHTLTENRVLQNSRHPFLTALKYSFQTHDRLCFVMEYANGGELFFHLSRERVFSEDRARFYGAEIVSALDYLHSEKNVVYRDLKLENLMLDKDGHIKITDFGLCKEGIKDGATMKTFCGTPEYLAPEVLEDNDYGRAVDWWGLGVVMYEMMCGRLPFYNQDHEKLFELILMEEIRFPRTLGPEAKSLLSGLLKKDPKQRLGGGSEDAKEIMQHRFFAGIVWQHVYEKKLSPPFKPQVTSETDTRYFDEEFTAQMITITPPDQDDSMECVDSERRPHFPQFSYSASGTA
Chain of Phosphatidylinositol 4,5-bisphosphate 3-kinase catalytic subunit alpha isoform (P42337 whole entry, the tested form may be a part, canonical isoform): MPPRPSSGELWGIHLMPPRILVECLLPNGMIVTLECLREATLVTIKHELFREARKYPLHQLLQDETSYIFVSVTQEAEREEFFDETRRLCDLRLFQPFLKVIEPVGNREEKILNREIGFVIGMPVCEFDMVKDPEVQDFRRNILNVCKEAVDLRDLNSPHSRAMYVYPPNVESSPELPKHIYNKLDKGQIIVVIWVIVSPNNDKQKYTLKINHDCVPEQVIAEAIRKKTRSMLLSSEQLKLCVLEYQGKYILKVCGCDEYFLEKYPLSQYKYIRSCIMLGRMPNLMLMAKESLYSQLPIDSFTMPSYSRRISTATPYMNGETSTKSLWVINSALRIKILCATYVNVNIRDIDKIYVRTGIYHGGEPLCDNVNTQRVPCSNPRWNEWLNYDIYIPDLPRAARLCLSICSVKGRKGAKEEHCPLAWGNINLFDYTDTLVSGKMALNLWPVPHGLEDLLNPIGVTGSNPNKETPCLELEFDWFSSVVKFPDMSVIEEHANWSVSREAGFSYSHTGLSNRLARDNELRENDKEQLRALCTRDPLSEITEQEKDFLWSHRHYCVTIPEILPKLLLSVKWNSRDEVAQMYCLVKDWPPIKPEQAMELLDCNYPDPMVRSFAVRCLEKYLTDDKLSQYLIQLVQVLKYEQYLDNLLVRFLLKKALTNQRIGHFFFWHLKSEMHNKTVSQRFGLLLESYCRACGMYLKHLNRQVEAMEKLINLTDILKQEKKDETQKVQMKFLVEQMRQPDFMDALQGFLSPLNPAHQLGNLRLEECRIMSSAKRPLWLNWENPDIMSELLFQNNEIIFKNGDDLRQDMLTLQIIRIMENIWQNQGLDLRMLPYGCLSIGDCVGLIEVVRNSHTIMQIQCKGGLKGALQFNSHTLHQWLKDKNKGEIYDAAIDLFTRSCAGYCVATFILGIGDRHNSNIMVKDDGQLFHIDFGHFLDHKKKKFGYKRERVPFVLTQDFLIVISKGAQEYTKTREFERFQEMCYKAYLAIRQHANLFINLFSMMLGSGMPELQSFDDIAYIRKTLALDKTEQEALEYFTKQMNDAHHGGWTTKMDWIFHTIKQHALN
Chain of CYP3A4 (P08684 whole entry): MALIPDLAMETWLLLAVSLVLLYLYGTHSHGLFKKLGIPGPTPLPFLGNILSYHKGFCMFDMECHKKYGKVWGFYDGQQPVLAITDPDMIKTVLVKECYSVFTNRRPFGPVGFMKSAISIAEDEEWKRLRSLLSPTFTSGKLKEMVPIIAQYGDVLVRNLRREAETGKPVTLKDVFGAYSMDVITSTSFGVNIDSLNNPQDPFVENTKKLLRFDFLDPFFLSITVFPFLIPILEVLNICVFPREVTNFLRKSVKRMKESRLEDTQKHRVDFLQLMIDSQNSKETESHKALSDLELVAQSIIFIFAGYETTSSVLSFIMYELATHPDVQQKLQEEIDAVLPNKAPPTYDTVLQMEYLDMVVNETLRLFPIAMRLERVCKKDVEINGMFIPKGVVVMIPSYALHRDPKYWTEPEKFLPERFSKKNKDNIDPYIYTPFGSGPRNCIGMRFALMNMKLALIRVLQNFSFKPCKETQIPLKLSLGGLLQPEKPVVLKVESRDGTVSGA

| SMILES | Ki [1] | Ki [2] | solubility [3] | Papp [4] | microsomal CLint [5] | Ki [6] | Ki [7] | Ki [8] | inhibition at 3 µM (CYP3A4) | inhibition at 3 µM (CYP3A4 (Homo sapiens) [9]) | inhibition at 3 µM (CYP3A4 (Homo sapiens) [10]) | inhibition at 3 µM (CYP3A4 (Homo sapiens) [11]) |
| --- | --- | --- | --- | --- | --- | --- | --- | --- | --- | --- | --- | --- |
| CNc1cncc(C(=O)c2cn(C(C)C)c3ncnc(N)c23)n1 | 100 nM | – | – | – | – | – | – | – | – | – | – | – |
| CC(C)n1cc(C(=O)c2cncc(N[C@@H]3CCC[C@@H]3c3ccc(F)cc3)n2)c2c(N)ncnc21 | 0.6 nM | 320 nM | 6 µM (≈ 2.76 µg/mL) | 6 ×10⁻⁶ cm/s | 160 µL/min/mg | 230 nM | 210 nM | 3900 nM | – | – | – | – |
| CC(C)n1cc(C(=O)c2cncc(N[C@@H]3CCO[C@@H]3c3ccc(F)cc3)n2)c2c(N)ncnc21 | 1.3 nM | 430 nM | 120 µM (≈ 55.4 µg/mL) | 13 ×10⁻⁶ cm/s | 220 µL/min/mg | 61 nM | 230 nM | 3900 nM | – | – | – | – |
| CC(C)n1cc(C(=O)c2cncc(NCCc3cccnc3)n2)c2c(N)ncnc21 | – | 250 nM | – | – | – | – | – | – | – | – | – | – |
| CC(C)n1cc(C(=O)c2cncc(N[C@@H]3CCN[C@@H]3c3ccc(F)cc3)n2)c2c(N)ncnc21 | 1 nM | 150 nM | 520 µM (≈ 239 µg/mL) | 5 ×10⁻⁶ cm/s | 92 µL/min/mg | 120 nM | 100 nM | 2100 nM | – | – | – | – |
| CC(C)n1cc(C(=O)c2cncc(N(C)[C@@H]3CCC[C@@H]3c3ccc(F)cc3)n2)c2c(N)ncnc21 | 0.9 nM | 650 nM | – | – | – | – | – | – | – | – | – | – |
| CC(C)n1cc(C(=O)c2cncc(N[C@@H]3CNC[C@@H]3c3ccc(F)cc3)n2)c2c(N)ncnc21 | 2.5 nM | 370 nM | 480 µM (≈ 221 µg/mL) | 2 ×10⁻⁶ cm/s | 59 µL/min/mg | 11 nM | 10 nM | 1100 nM | 27% | 27% | 27% | 27% |
| CC(C)n1cc(C(=O)c2cncc(N[C@@H]3COC[C@@H]3c3ccc(F)cc3)n2)c2c(N)ncnc21 | – | 570 nM | 23 µM (≈ 10.6 µg/mL) | 13 ×10⁻⁶ cm/s | 160 µL/min/mg | 170 nM | 260 nM | 500 nM | – | – | – | – |
| CC(C)n1cc(C(=O)c2cncc(N[C@@H]3CCC[C@@H]3c3ccccc3)n2)c2c(N)ncnc21 | 2 nM | 130 nM | – | – | – | – | – | – | – | – | – | – |
